We go through 5 compounds from ChEMBL document CHEMBL5108081, “Development of an N-Terminal BRD4 Bromodomain-Targeted Degrader” (ACS Med Chem Lett, 2022).

Data set [1] deals with T1, Protein cereblon/Bromodomain-containing protein 4 (Homo sapiens, UniProt O60885+Q96SW2). As to the kind of experiment: Binding affinity to GST-tagged CRBN/6xHis-tagged BRD4-BD1 (unknown origin) assessed as induction of dimerization of CRBN/BRD4-BD1 measured by TR-FRET assay. The data set is classed as protein assay. On the technique in general: TR-FRET usually uses a lanthanide donor and a delayed reading to cut background.
T1 sequence (Q96SW2 whole entry, looked up, other chains not shown): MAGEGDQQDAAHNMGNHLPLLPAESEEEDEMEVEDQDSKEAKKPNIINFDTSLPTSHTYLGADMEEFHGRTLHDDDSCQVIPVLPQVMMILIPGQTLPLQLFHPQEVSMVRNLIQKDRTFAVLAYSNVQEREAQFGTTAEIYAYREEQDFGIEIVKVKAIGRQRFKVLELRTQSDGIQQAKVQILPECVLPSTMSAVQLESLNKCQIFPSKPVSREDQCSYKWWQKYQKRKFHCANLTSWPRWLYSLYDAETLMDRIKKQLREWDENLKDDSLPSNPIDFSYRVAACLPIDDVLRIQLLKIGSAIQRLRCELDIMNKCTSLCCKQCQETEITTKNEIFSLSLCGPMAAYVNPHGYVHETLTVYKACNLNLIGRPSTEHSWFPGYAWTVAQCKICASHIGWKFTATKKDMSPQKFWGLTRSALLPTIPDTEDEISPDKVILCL

The target in data set [2] is T1, Protein cereblon/Bromodomain-containing protein 4. In words: Binding affinity to GST-tagged CRBN/6xHis-tagged BRD4-BD2 (unknown origin) assessed as induction of dimerization of CRBN/BRD4-BD2 measured by TR-FRET assay. The data set is classed as protein assay.
The species named for data set [3] is Homo sapiens. In words: Ratio IC50 for inhibition of BRD2-BD1 (unknown origin) over inhibition of His9-tagged BRD4-BD1 (unknown origin).
The species named for data set [4] is Homo sapiens. As to the kind of experiment: Ratio IC50 for inhibition of BRD3-BD1 (unknown origin) over inhibition of His9-tagged BRD4-BD1 (unknown origin).
Data set [5] is filed under the species Homo sapiens. As to the kind of experiment: Ratio IC50 for inhibition of BRD4-BD2 (unknown origin) over inhibition of His9-tagged BRD4-BD1 (unknown origin).
For data set [6], the species on record is Homo sapiens. In words: Ratio IC50 for inhibition of BRD3-BD2 (unknown origin) over inhibition of His9-tagged BRD4-BD1 (unknown origin).
The species named for data set [7] is Homo sapiens. In words: Ratio IC50 for inhibition of BRD2-BD2 (unknown origin) over inhibition of His9-tagged BRD4-BD1 (unknown origin).
Data set [8] deals with T1, Protein cereblon/Bromodomain-containing protein 4. As to the kind of experiment: Protac activity at CRBN/BRD4-BD1 in human MM1.S cells assessed as induction of BRD4-BD1 degradation measured at 5 uM after 8 hrs by western blot analysis. The data set is classed as cell-based. A digest of the protocol: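 Time-course study in MM.1S cells with BRD4 levels followed by western blot at successive time points. BRD2, BRD3 and cMyc were also probed.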

Data set [9] shares this target. In words: Protac activity at CRBN/BRD4-BD1 in human MM1.S cells assessed as induction of BRD4-BD1 degradation measured after 24 hrs by western blot analysis. The data set is classed as cell-based. A digest of the protocol: (§1)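 MM.1S cells were treated for 24 h, and BRD4 was probed by western blot. Band densitometry was quantified from three biological replicate blots.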
(Immunoblotting shows a protein as a band on a membrane.)

Data set [10] has the same target. As to the kind of experiment: Protac activity at CRBN/BRD4-BD1 in human MM1.S cells assessed as induction of BRD4-BD1 degradation measured at 1 uM in presence of 0.01 to 1 uM iBET-BD2 measured by Western blot analysis. The data set is classed as cell-based. An outline of the steps:
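Rescue experiment in MM.1S cells: the degrader was co-treated with a pan-BD1 inhibitor, the proteasome inhibitor MG132, the neddylation inhibitor MLN4924 or the pan-BD2 inhibitor iBET-BD2. BRD4 was then read by western blot against an untreated control on the same gel.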

The target is the same in data set [11]. As to the kind of experiment: Binding affinity to GST-tagged CRBN/6xHis-tagged BRD4-BD1 (unknown origin) assessed as ternary complex formation measured by TR-FRET assay. The data set is classed as protein assay.
Data set [12] shares this target. As to the kind of experiment: Protac activity at Halo-tagged CRBN/BRD4-BD1-NanoLuc fusion protein expressed in human HEK293T cells assessed as induction of BRD4-BD1 degradation at 0.2 uM measured by NanoBRET assay. The data set is classed as cell-based. (In general: BRET reads energy transfer from a luciferase to a nearby fluorophore.)
For data set [13] the target is unchanged. As to the kind of experiment: Binding affinity to GST-tagged CRBN/6xHis-tagged BRD4-BD1 (unknown origin) assessed as induction of dimerization of CRBN/BRD4-BD1 at 4.6 nM measured by TR-FRET assay. The data set is classed as protein assay.
Data set [14] concerns MM1.S. As to the kind of experiment: Cytotoxicity against human MM1.S cells assessed as downregulation of cMyc expression. The data set is classed as toxicity, cell-based.
In data set [15] the target is T1, Protein cereblon/Bromodomain-containing protein 4. As to the kind of experiment: Protac activity at CRBN/BRD4-BD1 in human MM1.S cells assessed as induction of BRD4-BD1 degradation measured after 24 hrs by western blot analysis relative to control. The data set is classed as cell-based. A digest of the protocol: as §1
The target in data set [16] is T2, Bromodomain-containing protein 3 (Homo sapiens, UniProt Q15059). As to the kind of experiment: Inhibition of BRD3-BD2 (unknown origin) measured by AlphaScreen assay. A digest of the protocol: (§2)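 Commercial AlphaScreen displacement assay run by an outside service on a panel of BET bromodomains. Values are the means of duplicate experiments.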
T2 sequence (Q15059 whole entry): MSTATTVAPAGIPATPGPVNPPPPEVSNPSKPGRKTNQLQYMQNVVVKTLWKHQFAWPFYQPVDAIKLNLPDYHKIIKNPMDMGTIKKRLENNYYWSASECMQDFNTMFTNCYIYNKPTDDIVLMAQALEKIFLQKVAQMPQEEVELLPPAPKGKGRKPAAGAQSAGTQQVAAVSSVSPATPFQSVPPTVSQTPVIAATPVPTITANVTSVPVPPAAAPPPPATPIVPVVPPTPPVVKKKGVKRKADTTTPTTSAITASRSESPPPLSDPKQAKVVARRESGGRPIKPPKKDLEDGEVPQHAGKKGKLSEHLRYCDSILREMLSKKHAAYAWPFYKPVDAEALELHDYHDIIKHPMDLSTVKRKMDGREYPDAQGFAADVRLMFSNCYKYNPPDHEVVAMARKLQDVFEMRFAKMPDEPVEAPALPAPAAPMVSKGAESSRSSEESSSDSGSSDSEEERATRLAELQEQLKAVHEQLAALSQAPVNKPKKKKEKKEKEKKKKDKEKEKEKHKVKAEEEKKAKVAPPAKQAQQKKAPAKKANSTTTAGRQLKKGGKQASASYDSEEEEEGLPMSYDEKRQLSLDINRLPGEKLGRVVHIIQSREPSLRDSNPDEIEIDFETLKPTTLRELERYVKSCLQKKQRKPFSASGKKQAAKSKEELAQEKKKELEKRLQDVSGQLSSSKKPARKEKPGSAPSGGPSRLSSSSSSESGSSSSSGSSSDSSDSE
The target in data set [17] is T3, Bromodomain-containing protein 2 (Homo sapiens, UniProt P25440). As to the kind of experiment: Inhibition of BRD2-BD1 (unknown origin) measured by AlphaScreen assay. An outline of the steps:
as §2

Data set [18] deals with T2, Bromodomain-containing protein 3. In words: Inhibition of BRD3-BD1 (unknown origin) measured by AlphaScreen assay. An outline of the steps: as §2
The target of data set [19] is T3, Bromodomain-containing protein 2. In words: Inhibition of BRD2-BD2 (unknown origin) measured by AlphaScreen assay. An outline of the steps: as §2

The source made the active and inactive calls. The calls are words filed in the database; no cut-off is given here.

T3 sequence (P25440 whole entry): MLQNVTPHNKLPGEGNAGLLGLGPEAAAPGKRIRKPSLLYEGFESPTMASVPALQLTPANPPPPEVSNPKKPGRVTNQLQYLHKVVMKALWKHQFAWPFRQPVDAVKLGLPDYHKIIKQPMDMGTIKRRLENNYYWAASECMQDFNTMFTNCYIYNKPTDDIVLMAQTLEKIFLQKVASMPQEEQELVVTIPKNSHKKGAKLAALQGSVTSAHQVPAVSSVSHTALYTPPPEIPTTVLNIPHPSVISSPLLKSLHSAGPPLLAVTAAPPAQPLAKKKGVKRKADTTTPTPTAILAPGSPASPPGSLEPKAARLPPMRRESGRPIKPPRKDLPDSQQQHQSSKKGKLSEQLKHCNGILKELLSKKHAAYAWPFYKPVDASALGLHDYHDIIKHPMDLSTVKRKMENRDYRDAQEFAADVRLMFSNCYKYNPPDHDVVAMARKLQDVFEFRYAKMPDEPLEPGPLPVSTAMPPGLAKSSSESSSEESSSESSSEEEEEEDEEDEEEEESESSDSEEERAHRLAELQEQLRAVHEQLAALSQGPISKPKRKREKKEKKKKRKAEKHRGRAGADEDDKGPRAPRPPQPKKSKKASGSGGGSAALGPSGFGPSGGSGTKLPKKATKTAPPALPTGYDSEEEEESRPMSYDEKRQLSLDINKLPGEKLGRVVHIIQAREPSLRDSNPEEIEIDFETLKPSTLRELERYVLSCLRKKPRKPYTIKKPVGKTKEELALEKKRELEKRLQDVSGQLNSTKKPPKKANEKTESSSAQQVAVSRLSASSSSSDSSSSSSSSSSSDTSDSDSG

Regarding `Cc1sc2c(c1C)C(c1ccc(Cl)cc1)=N[C@@H](CC(=O)NCCCCNC(=O)COc1cccc3c1C(=O)N(C1CCC(=O)NC1=O)C3=O)c1nnc(C)n1-2` (some centres not stated), the outcome in [1] and in [2] was Active.

`Cc1cc(C)cc(Nc2nccc(-c3c(-c4ccc(C(F)(F)F)cc4)ncn3C3CCN(CCN)CC3)n2)c1`: the Ratio IC50 in data set [3], in [4], in [5], in data set [6] and in [7] was 9 each time.

For the compound `Cc1cc(C)cc(Nc2nccc(-c3c(-c4ccc(F)cc4)ncn3C3CCNCC3)n2)c1`, the Ratio IC50 in data set [4], in data set [6] and in data set [7] was 6 throughout.

The term DC50 denotes the concentration at which degradation of the target reaches its halfway point. For the compound `Cc1ccc(C(C)C)cc1Oc1nccc(-c2c(-c3ccc(C(F)(F)F)cc3)ncn2C2CCN(CCOCCOCCNC(=O)COc3cccc4c3C(=O)N(C3CCC(=O)NC3=O)C4=O)CC2)n1` (configuration not stated), the result in data set [8], in data set [10], in data set [11], in data set [12] and in data set [13] was Active. Besides, the DC50 in data set [9] amounted to 280 nM. Further, the Activity result in data set [14] was “Non-Toxic”; in [15] it was 77%.

A word on the IC50: it is the point on the concentration scale where inhibition reaches its midpoint. A higher IC50 goes with a need for much substance. Take `Cc1ccc(C(C)C)cc1Oc1nccc(-c2c(-c3ccc(C(F)(F)F)cc3)ncn2C2CCNCC2)n1`: the IC50 in data set [16] was 75000 nM; in data set [17], 280 nM; in data set [18], 1000 nM; in data set [19], 7100 nM.
